This excerpt belongs to a sample that is enriched for hits.
p-CIP stab down: compounds decreasing mouse p/CIP protein stability; hit rate 0.01% among 290,000; F442A p/CIP-EGFP cells, EGFP fluorescence, 16 h; Q05BA5; AID 1984; decrease of EGFP signal, % at 10 µM;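 active = EGFP signal decrease of at least 30% at 10 µM or well 3 SD below plate mean, unless failing retest; inactive = the rest, including hits failing retest or dose response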
Target sequence (Q05BA5 1-1403): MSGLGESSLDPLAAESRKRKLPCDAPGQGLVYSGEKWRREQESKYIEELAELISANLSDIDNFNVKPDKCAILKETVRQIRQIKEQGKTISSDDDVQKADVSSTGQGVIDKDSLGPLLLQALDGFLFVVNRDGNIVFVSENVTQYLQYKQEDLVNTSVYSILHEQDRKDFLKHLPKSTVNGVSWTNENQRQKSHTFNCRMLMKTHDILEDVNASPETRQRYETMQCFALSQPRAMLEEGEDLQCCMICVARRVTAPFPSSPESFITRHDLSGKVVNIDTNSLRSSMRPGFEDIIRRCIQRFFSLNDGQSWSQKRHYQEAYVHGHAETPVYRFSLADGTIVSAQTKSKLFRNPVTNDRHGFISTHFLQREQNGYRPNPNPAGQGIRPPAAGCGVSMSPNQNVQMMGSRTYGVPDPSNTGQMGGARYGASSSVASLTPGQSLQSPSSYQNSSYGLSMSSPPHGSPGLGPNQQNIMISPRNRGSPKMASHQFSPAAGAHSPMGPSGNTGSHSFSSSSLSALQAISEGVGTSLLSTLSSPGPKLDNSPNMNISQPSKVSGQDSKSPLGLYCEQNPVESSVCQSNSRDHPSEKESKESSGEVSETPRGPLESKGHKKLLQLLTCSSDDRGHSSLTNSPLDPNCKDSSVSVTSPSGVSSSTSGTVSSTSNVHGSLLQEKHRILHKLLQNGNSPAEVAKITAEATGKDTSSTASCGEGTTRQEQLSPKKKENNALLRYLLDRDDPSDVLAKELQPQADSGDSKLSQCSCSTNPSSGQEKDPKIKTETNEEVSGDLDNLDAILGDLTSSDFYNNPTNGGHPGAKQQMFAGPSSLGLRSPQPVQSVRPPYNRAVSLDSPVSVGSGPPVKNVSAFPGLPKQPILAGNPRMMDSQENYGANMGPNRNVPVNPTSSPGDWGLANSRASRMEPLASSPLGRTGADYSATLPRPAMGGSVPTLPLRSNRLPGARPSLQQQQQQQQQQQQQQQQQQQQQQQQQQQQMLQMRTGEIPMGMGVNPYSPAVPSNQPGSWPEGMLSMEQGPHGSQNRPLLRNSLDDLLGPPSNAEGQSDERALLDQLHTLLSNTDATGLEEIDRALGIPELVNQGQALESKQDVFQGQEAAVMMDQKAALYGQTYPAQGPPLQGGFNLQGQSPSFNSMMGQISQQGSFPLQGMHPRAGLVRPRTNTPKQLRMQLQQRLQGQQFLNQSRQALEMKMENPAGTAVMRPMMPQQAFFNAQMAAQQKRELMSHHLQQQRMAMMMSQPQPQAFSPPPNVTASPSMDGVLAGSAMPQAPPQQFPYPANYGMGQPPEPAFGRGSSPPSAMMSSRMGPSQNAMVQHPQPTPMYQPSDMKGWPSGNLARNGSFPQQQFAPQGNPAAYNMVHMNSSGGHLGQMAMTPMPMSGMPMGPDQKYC
Dynein transport: blocks dynein driven cargo transport along microtubules. hit rate 0.47% among 220,000. z-score, hits read low. 3617.4 mouse cells, GR-EGFP nuclear translocation imaging; test concentration mostly 20 µM; stimulated with dexamethasone, 1 µM; active compounds read low;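 active = plate z-score of nuclear minus cytoplasmic receptor signal below a set negative limit, without overly bright fluorescence or cell loss, cut at about -3.5 in these data, passing the limit was not always enough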;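 note: z-score of nuclear minus cytoplasmic ring GR-EGFP intensity difference per well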
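Buffer or medium – tet-free medium with charcoal-stripped serum · Signal – automated 10x imaging of fixed Hoechst-stained cells · Also added – dexamethasone agonist, 1.0 µM final, for 30 min · Incubation – induction 48 h, compound 1 h, agonist 30 min · Read-out – GR-EGFP nuclear translocation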
UPR CHOP act: apoptotic UPR (CHOP) activation | CHO-CHOP luciferase reporter, luminescence; percent of tunicamycin response over DMSO baseline | activation, % at 10 µM | hit rate 0.34% among 330,000 | AID 449763;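 active = at 10 µM dose, activation of 40% or more, normalized to positive control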;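 note: 100% = tunicamycin at 10 µg/mL and 0% = DMSO alone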
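System: CHO-CHOP luciferase reporter cell line; amount: 500 cells/well; buffer or medium: F12 medium containing 10% fetal bovine serum; incubation: 6 h compound exposure at 37 °C after overnight seeding; measured by: luciferase luminescence after 10 min with Steady-Glo reagent; evaluation: % reporter activation, DMSO baseline versus tunicamycin full activation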
Beta2AR agonist: agonists of human beta-2 adrenergic receptor inducing internalization. hit rate 0.43% among 340,000. P07550. Am2.2-beta2AR cells, FAP receptor internalization, flow cytometry. AID 504454. response, % (test concentration not listed);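 active = response above a set limit, near 3 SD of response in nonfluorescent compounds, cut at about 42% in these data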
XBP1 UPR activ: adaptive UPR (XBP1) activation; CHO-XBP1 luciferase reporter, IRE1-XBP1 UPR activation, luminescence; percent of tunicamycin response, DMSO as zero; activation, % at 20 µM; hit rate 0.33% among 330,000;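 active = versus positive control, 20 µM dose yields 30% or more activation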;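 note: 100% = tunicamycin at 10 µg/mL and 0% = DMSO only wells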
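Material: IRE1-XBP1 luciferase reporter CHO line / Quantity: one thousand reporter cells per well / Buffer or medium: F12 with 10% serum / Compound: 20 µM single concentration, DMSO 1% / Times: 6 h treatment, 37 °C / Detection: Steady-Glo luciferase glow luminescence, 10 min after reagent addition / Benchmarks: tunicamycin high, DMSO low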
CHOP inhibitor: CHOP inhibition in unfolded protein response; CHO-K1 CHOP-promoter luciferase, tunicamycin-induced, 15-18 h; hit rate 3.8% among 220,000; inhibition, % at 10 µM;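 active = compounds that reduced the stress-induced luciferase reporter signal by more than about 70% of percent inhibition, limit read from the data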;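 note: 0% = tunicamycin plus vehicle and 100% = wells without tunicamycin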
UPR CHOP confirm: confirmation of apoptotic unfolded protein response (CHOP) activators | CHO-CHOP cells, CHOP-luciferase reporter luminescence; percent of tunicamycin response, DMSO as zero | hit rate 64% among 1,000 | activation, % at 10 µM | shares compounds with UPR CHOP act; in the data active = activation above about 33%;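 note: 0% = DMSO wells and 100% = tunicamycin 10 µg/mL wells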
Starred values were filed as active, the others as inactive.

Screening C/C(=N\NC(=O)c1cc(-c2cccs2)nc2ccccc12)c1ccccn1 returned p-CIP stab down -10, Dynein transport 0.82, UPR CHOP act 248*, Beta2AR agonist -11, XBP1 UPR activ 6, CHOP inhibitor 50 and UPR CHOP confirm 198*.
`CSc1ccc(/C=C(\NC(=O)c2ccccc2)C(=O)NN)cc1` gave p-CIP stab down 3, Dynein transport 0.04, UPR CHOP act 0, Beta2AR agonist -13, XBP1 UPR activ 0 and CHOP inhibitor 4.
For O=C(N/N=C/c1ccccn1)c1cc([N+](=O)[O-])cc([N+](=O)[O-])c1 the results were p-CIP stab down 0, Dynein transport 0.62, UPR CHOP act 45*, Beta2AR agonist 17, XBP1 UPR activ 4, CHOP inhibitor 29 and UPR CHOP confirm 65*.
C/C(=N\NC(=O)c1cc(O)ccc1O)c1cccc(NC(=O)c2ccc(Cl)cc2)c1 was read as p-CIP stab down -2, UPR CHOP act 72*, Beta2AR agonist 11, XBP1 UPR activ 11 and UPR CHOP confirm 5.
For Cc1cccc(Nc2nc(-c3ccccn3)cs2)n1 the results were p-CIP stab down 1, Dynein transport 0.41, UPR CHOP act 83*, Beta2AR agonist -9, XBP1 UPR activ 26, CHOP inhibitor -64 and UPR CHOP confirm 35*.
For CCc1cccc(NC(=O)CCCCCC2NC(=O)NC2C)c1 (stereo unspecified) the results were p-CIP stab down 4, Dynein transport -0.84, UPR CHOP act 1, Beta2AR agonist 16, XBP1 UPR activ -1 and CHOP inhibitor 17.
O=C(c1cc2c(=O)n3ccccc3nc2s1)N1CCN(Cc2ccccc2)CC1 was read as p-CIP stab down -2, UPR CHOP act 1, Beta2AR agonist -16 and XBP1 UPR activ 3.
For CC(C)N(C(C)C)S(=O)(=O)c1ccc(N2CCc3ccccc3C2)nc1 the results were p-CIP stab down 4, UPR CHOP act 64*, Beta2AR agonist 5, XBP1 UPR activ 29 and UPR CHOP confirm 2.
CC(C)c1nc(-c2ccc([N+](=O)[O-])cc2)cs1 was read as p-CIP stab down 6, Dynein transport 1.6, UPR CHOP act 3, Beta2AR agonist -4, XBP1 UPR activ 1 and CHOP inhibitor 26.
`COc1ccc(NC(=S)NNC(=O)COc2ccc(Cl)cc2Cl)cc1` gave p-CIP stab down -8, Dynein transport 1.1, UPR CHOP act -1, Beta2AR agonist -18, XBP1 UPR activ -1 and CHOP inhibitor -1.
CC(=O)c1c(C)nn(CC(O)Cn2c3c(c4cc(C)ccc42)CCCC3=O)c1C (stereo unspecified) was read as p-CIP stab down -12, Dynein transport 0.67, UPR CHOP act 3, Beta2AR agonist -4, XBP1 UPR activ -3 and CHOP inhibitor 25.
O=C(Nc1ccc(F)cc1)OCCOc1ccc([N+](=O)[O-])cc1 was read as p-CIP stab down 6, Dynein transport 0.57, UPR CHOP act 0, Beta2AR agonist -5, XBP1 UPR activ -8 and CHOP inhibitor 9.
COc1ccc2c(CC(=O)Nc3ncc(C)s3)coc2c1 was read as p-CIP stab down -15, Dynein transport 0.91, UPR CHOP act 0, Beta2AR agonist -2, XBP1 UPR activ 0 and CHOP inhibitor 36.
CC1C/C(=N/NC(=O)c2cccc(F)c2)c2ccc(O)cc2C1 (stereo unspecified) was read as p-CIP stab down -6, Dynein transport 0.52, UPR CHOP act 2, Beta2AR agonist 4, XBP1 UPR activ 4 and CHOP inhibitor 5.
Cc1cc(SCC(=O)N/N=C/c2ccc(O)c(O)c2)nc2ccccc12 was read as p-CIP stab down 0, UPR CHOP act 108*, Beta2AR agonist 9, XBP1 UPR activ 59* and UPR CHOP confirm 42*.
`COc1ccc(N2C(=O)C(Cl)=C(Oc3cccc(OC)c3)C2=O)cc1` gave p-CIP stab down -19, Dynein transport -0.13, UPR CHOP act 94*, Beta2AR agonist 5, XBP1 UPR activ -6, CHOP inhibitor 106* and UPR CHOP confirm 31.
Screening COc1ccccc1C=CC(=O)C=Cc1ccccc1OC returned Beta2AR agonist 14.
Screening O=C(Oc1oc(-c2ccco2)nc1C=Nc1ccc(Cl)cc1)c1ccco1 returned p-CIP stab down -2, Dynein transport -3.4, UPR CHOP act 77*, Beta2AR agonist 3, XBP1 UPR activ 9, CHOP inhibitor -11 and UPR CHOP confirm 76*.
Cc1ccc(C(=O)Nc2c(C)n(C)n(-c3ccccc3)c2=O)cc1 was read as p-CIP stab down -13, Dynein transport -0.44, UPR CHOP act -1, Beta2AR agonist -2, XBP1 UPR activ 1 and CHOP inhibitor -3.
CSC(=S)N/N=C(\C)c1ccccc1 was read as p-CIP stab down 5, Dynein transport -0.43, UPR CHOP act 109*, Beta2AR agonist -2, XBP1 UPR activ 2, CHOP inhibitor -122 and UPR CHOP confirm 79*.
COc1cc(/C=C/[N+](=O)[O-])ccc1OC(=O)c1cc2ccccc2oc1=O was read as p-CIP stab down 8, UPR CHOP act 120*, Beta2AR agonist 54*, XBP1 UPR activ -10 and UPR CHOP confirm -4.
CC1=C(C(=O)Nc2ccc(Cl)cc2C(=O)N2CCC(C(N)=O)CC2)SCCO1 was read as p-CIP stab down -4, UPR CHOP act 1, Beta2AR agonist -6 and XBP1 UPR activ -1.
O=C(CSc1nccn1Cc1ccccc1)NC1CCCC1 was read as p-CIP stab down -18, UPR CHOP act 2, Beta2AR agonist -9 and XBP1 UPR activ 3.
O=C(Nc1nc2c(F)cc(F)cc2s1)c1ccccn1 was read as p-CIP stab down -39, Dynein transport -0.71, UPR CHOP act 83*, Beta2AR agonist 14, XBP1 UPR activ -2, CHOP inhibitor 79* and UPR CHOP confirm 186*.
COC(=O)Cn1c(=NC(=O)c2ccc([N+](=O)[O-])s2)sc2cc(Br)ccc21 was read as p-CIP stab down 1, Dynein transport -0.68, UPR CHOP act 50*, XBP1 UPR activ 11, CHOP inhibitor 45 and UPR CHOP confirm 24.
`CCSC1(SCC)N=C(N)C2(C#N)C(c3ccc(F)cc3)C12C#N` (stereo unspecified) gave p-CIP stab down 9, Dynein transport 1.8, UPR CHOP act 61*, Beta2AR agonist 25, XBP1 UPR activ 0, CHOP inhibitor 82* and UPR CHOP confirm 124*.
Screening Cc1ccccc1OCc1nc2ccccc2c(=O)n1N returned p-CIP stab down -12, Dynein transport -0.28, UPR CHOP act 2, Beta2AR agonist 6, XBP1 UPR activ 4 and CHOP inhibitor 26.
`Cc1cc(=O)[nH]c(SCc2cccc3ccccc23)n1` gave p-CIP stab down 0, UPR CHOP act 2, Beta2AR agonist 1 and XBP1 UPR activ -2.

From PubChem BioAssay
